# Measured values as given in PMC2193507 (The Journal of Experimental Medicine, 2001).
# Key:
# type A T cells = assay: Type A T cell hybridomas, recognition; type: cell-based; details: all type A T cells in Table 1
# Summary of the method: (§1)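 IL-2 release assay: I-Ak-expressing M12.C3.F6 B lymphoma cells (5 × 104) were incubated with T cell hybridomas (5 × 104) and decreasing doses of antigen (native HEL or HEL 48–61 peptide) in MEM with 10% FCS for 18 h. Supernatants went to IL-2-dependent CTLL-2 cells cultured 40 h, with [3H]thymidine for the last 24 h.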
# type B T cells = assay: Type B T cell hybridomas, recognition; type: cell-based; details: none of the type B triggered up to the value
# Summary of the method: as §1
# [1] = Isoaspartyl content of peptides; type: physicochemical; details: tested at 250 pmol
# Summary of the method: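 Isoaspartate quantified by radiolabelled methyl incorporation using protein isoaspartyl methyltransferase and S-adenosyl-L-[methyl-3H]methionine, following the ISOQUANT kit protocol. Each peptide preparation was tested at 250 pmol. The manufacturer's standard gave an estimated 1,754 cpm per pmol. Batches had been stored frozen or at 4°C.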
# T cell proliferation = details: in words; cited from earlier work
# [2] = batch Abbt (6/98), commercial source
# [3] = batch RD (7/00), tryptic peptide from HEL
substance,measurement,setting,value
HEL: HEL was purchased from Sigma-Aldrich,HEL concentration triggering all type A T cells,type A T cells,~0.1 µM
same,HEL concentration up to which none of the type B T cells were triggered,type B T cells,> 10 µM
"48–63: HEL peptide 48–63, batches 1387 and Abbt (commercial source) (DGSTDYGILQINSRWW; UniProt P00698 66-81, looked up, fragment)",percentage of isoaspartyl,[1]; batch 1387 (8/99),0.1%
same,pmol of isoaspartyl,[1]; batch 1387 (8/99),0.3 pmol
same,percentage of isoaspartyl,[1]; [2],0 (0%)
same,pmol of isoaspartyl,[1]; [2],0 (0%) pmol
46–61: tryptic peptide from HEL,percentage of isoaspartyl,[1]; [3],0.9%
same,pmol of isoaspartyl,[1]; [3],2.1 pmol
"murine cytochrome c peptide, residues 90–104: murine cytochrome c peptide, residues 90–104 (ERADLIAYLKKATNE; UniProt P62897 91-105, looked up, fragment)",T cell proliferation after immunization of mice,T cell proliferation,did not trigger T cell proliferation
